# Results as given in PMC4324449 (ACS Chemical Biology, 2014).
# Legend:
# [1] = Self-association by concentration-dependent UV–vis absorption; type: physicochemical; conditions: for self-association by UV–vis, in words: concentration-dependent λmax, Tris buffer pH 7.4
# Method in brief: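 Absorption spectra recorded over a foldamer dilution series in 10 or 1 mm cuvettes. λmax plotted against concentration and fitted to a monomer-hexamer equilibrium, with monomer and hexamer λmax as fitted variables. Salt series run in 0.05 M Tris, pH 7.4, at varying NaCl, with all salt conditions fitted globally.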
# [2] = Self-association by ITC heats of dilution; type: physicochemical; conditions: dilution in TBS, 25 °C
# Method in brief: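 Heats of dilution at 25 °C. Foldamer at 1 mM in TBS (0.050 M Tris, 0.150 M NaCl, pH 7.4) injected serially into TBS in the calorimetric cell. Heat per injection taken from the integrated peak area, normalized over accumulated additions and plotted against final foldamer concentration. Fitted to a monomer-dimer-hexamer or monomer-hexamer model, depending on the foldamer.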
Substance,"self-association by UV–vis, in words [1]","pK(hex-mon) UV–vis ([1]; concentration dependence of λmax in TBS pH 7.4, monomer-hexamer fit, K in M5)","self-assembly by ITC, in words [2]"
(D-Cit-Sal)4-CONH2 [Compound 7],did not appear to show significant dissociation,–,–
(Lys-Sal)3-CONH2 [Compound 8],did not show any spectral changes at concentrations as high as 500 μM,<15,–
(Lys-Sal)4-COOH [Compound 2],did not appear to associate at all over this concentration range,–,very weak to no self-assembly
